# In ChEMBL document CHEMBL1255456, “Effect of NlpE overproduction on multidrug resistance in Escherichia coli” (2010):
# Activity calls are given as the source filed them. The rule behind the calls is not given here.
# Assays:
# Escherichia coli [1] = test: Antibacterial activity against Escherichia coli NKE96 harboring deletion mutation in acrB protein; format: functional
# Escherichia coli [2] = test: Antibacterial activity against Escherichia coli NKE154 harboring vector expressing acrB deletion mutant; format: functional
# Escherichia coli [3] = test: Antibacterial activity against Escherichia coli NKE155 harboring deletion mutation in acrB protein and plasmid expressing nlpE gene; format: functional
# Escherichia coli [4] = test: Antibacterial activity against Escherichia coli NKE127 harboring deletion mutation in acrB and cpxAR protein; format: functional
# Escherichia coli [5] = test: Antibacterial activity against Escherichia coli NKE158 harboring deletion mutation in acrB protein and vector expressing cpxAR gene; format: functional
# Escherichia coli [6] = test: Antibacterial activity against Escherichia coli NKE159 harboring deletion mutation in acrB, cpxAR protein and plasmid expressing nlpE gene; format: functional
# Escherichia coli [7] = test: Antibacterial activity against Escherichia coli NKE128 harboring deletion mutation in acrB and tolC protein; format: functional
# Escherichia coli [8] = test: Antibacterial activity against Escherichia coli NKE160 harboring deletion mutation in acrB protein and vector expressing tolC gene; format: functional
# Escherichia coli [9] = test: Antibacterial activity against Escherichia coli NKE161 harboring deletion mutation in acrB protein, vector expressing tolC gene and plasmid expressing nlpE gene; format: functional
# Escherichia coli [10] = test: Antibacterial activity against Escherichia coli NKE126 harboring deletion mutation in acrB and acrD protein; format: functional
# Escherichia coli [11] = test: Antibacterial activity against Escherichia coli NKE156 harboring deletion mutation in acrB protein and vector expressing acrD gene; format: functional
# Escherichia coli [12] = test: Antibacterial activity against Escherichia coli NKE157 harboring deletion mutation in acrB, acrD protein and plasmid expressing nlpE gene; format: functional
# Escherichia coli [13] = test: Antibacterial activity against Escherichia coli NKE1365 harboring deletion mutation in acrB and mdtABC protein; format: functional
# Escherichia coli [14] = test: Antibacterial activity against Escherichia coli NKE1366 harboring deletion mutation in acrB and vector expressing mdtABC gene; format: functional
# Escherichia coli [15] = test: Antibacterial activity against Escherichia coli NKE1367 harboring deletion mutation in acrB, mdtABC protein and plasmid expressing nlpE gene; format: functional
# Escherichia coli [16] = test: Antibacterial activity against Escherichia coli NKE1316 harboring deletion mutation in acrB, acrD and mdtABC protein; format: functional
# Escherichia coli [17] = test: Antibacterial activity against Escherichia coli NKE1369 harboring deletion mutation in acrB, acrD, mdtABC protein and plasmid expressing nlpE gene; format: functional
# Escherichia coli [18] = test: Antibacterial activity against Escherichia coli NKE1368 harboring deletion mutation in acrB, acrD and mdtABC genes and carrying empty pHSG398 vector
# Escherichia coli [19] = test: Antibacterial activity against Escherichia coli NKE1359 harboring deletion mutation in acrB protein and plasmid expressing BADnlpE gene in presence of increasing concentration of arabinose; format: functional, organism-based
# Method in brief: (§1)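 ΔacrB host carrying empty pBAD33 or pBAD33 with nlpE under the arabinose-inducible PBAD promoter. MICs of oxacillin, cloxacillin, nafcillin, cefamandole, aztreonam, novobiocin, deoxycholate and kanamycin were measured with arabinose at several concentrations from 0 to 10,000 μM. Each MIC determination was repeated at least three times.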
# Escherichia coli [20] = test: Antibacterial activity against Escherichia coli NKE1355 harboring deletion mutation in acrB protein and plasmid expressing BAD gene in presence of increasing concentration of arabinose; format: functional, organism-based; method in brief: as §1
Structure (SMILES),MIC (Escherichia coli [1]),MIC (Escherichia coli [2]),MIC (Escherichia coli [3]),MIC (Escherichia coli [4]),MIC (Escherichia coli [5]),MIC (Escherichia coli [6]),MIC (Escherichia coli [7]),MIC (Escherichia coli [8]),MIC (Escherichia coli [9]),MIC (Escherichia coli [10]),MIC (Escherichia coli [11]),MIC (Escherichia coli [12]),MIC (Escherichia coli [13]),MIC (Escherichia coli [14]),MIC (Escherichia coli [15]),MIC (Escherichia coli [16]),MIC (Escherichia coli [17]),MIC (Escherichia coli [18]),Activity (Escherichia coli [19]),Activity (Escherichia coli [20])
CC1(C)S[C@@H]2[C@H](NC(=O)C(c3ccccc3)S(=O)(=O)O)C(=O)N2[C@H]1C(=O)O (some centres undefined) [SULBENICILLIN],2 µg/mL,2 µg/mL,16 µg/mL,1 µg/mL,1 µg/mL,1 µg/mL,1 µg/mL,1 µg/mL,1 µg/mL,1 µg/mL,1 µg/mL,2 µg/mL,2 µg/mL,2 µg/mL,8 µg/mL,1 µg/mL,1 µg/mL,1 µg/mL,,
C[C@H]1[C@H](NC(=O)/C(=N\OC(C)(C)C(=O)O)c2csc(N)n2)C(=O)N1S(=O)(=O)O [AZTREONAM],0.063 µg/mL,0.063 µg/mL,0.25 µg/mL,0.063 µg/mL,0.063 µg/mL,0.063 µg/mL,0.063 µg/mL,0.063 µg/mL,0.063 µg/mL,0.063 µg/mL,0.063 µg/mL,0.063 µg/mL,0.063 µg/mL,0.063 µg/mL,0.25 µg/mL,0.063 µg/mL,0.063 µg/mL,0.063 µg/mL,inactive,Active
C[C@H](CCC(=O)O)[C@H]1CC[C@H]2[C@@H]3CC[C@@H]4C[C@H](O)CC[C@]4(C)[C@H]3C[C@H](O)[C@]12C [DEOXYCHOLIC ACID],5000 µg/mL,5000 µg/mL,40000 µg/mL,2500 µg/mL,2500 µg/mL,2500 µg/mL,156 µg/mL,156 µg/mL,156 µg/mL,5000 µg/mL,5000 µg/mL,10000 µg/mL,5000 µg/mL,5000 µg/mL,10000 µg/mL,2500 µg/mL,2500 µg/mL,2500 µg/mL,inactive,Active
CO[C@@H]1[C@@H](OC(N)=O)[C@@H](O)[C@H](Oc2ccc3c(O)c(NC(=O)c4ccc(O)c(CC=C(C)C)c4)c(=O)oc3c2C)OC1(C)C [NOVOBIOCIN],4 µg/mL,4 µg/mL,16 µg/mL,4 µg/mL,4 µg/mL,4 µg/mL,2 µg/mL,2 µg/mL,2 µg/mL,4 µg/mL,4 µg/mL,8 µg/mL,4 µg/mL,4 µg/mL,8 µg/mL,2 µg/mL,2 µg/mL,2 µg/mL,inactive,Active
Cc1onc(-c2ccccc2Cl)c1C(=O)N[C@@H]1C(=O)N2[C@@H]1SC(C)(C)[C@@H]2C(=O)O [CLOXACILLIN],1 µg/mL,1 µg/mL,16 µg/mL,1 µg/mL,1 µg/mL,1 µg/mL,0.25 µg/mL,0.25 µg/mL,0.25 µg/mL,1 µg/mL,1 µg/mL,2 µg/mL,1 µg/mL,1 µg/mL,4 µg/mL,0.5 µg/mL,0.5 µg/mL,0.5 µg/mL,inactive,Active
Cn1nnnc1SCC1=C(C(=O)O)N2C(=O)[C@@H](NC(=O)[C@H](O)c3ccccc3)[C@H]2SC1 [CEFAMANDOLE],0.063 µg/mL,0.063 µg/mL,0.25 µg/mL,0.063 µg/mL,0.063 µg/mL,0.063 µg/mL,0.063 µg/mL,0.063 µg/mL,0.063 µg/mL,0.063 µg/mL,0.063 µg/mL,0.13 µg/mL,0.063 µg/mL,0.063 µg/mL,0.13 µg/mL,0.063 µg/mL,0.063 µg/mL,0.063 µg/mL,inactive,Active
CC1(C)S[C@@H]2[C@H](NC(=O)C(C(=O)O)c3ccccc3)C(=O)N2[C@H]1C(=O)O (some centres undefined) [CARBENICILLIN],1 µg/mL,1 µg/mL,8 µg/mL,1 µg/mL,1 µg/mL,1 µg/mL,1 µg/mL,1 µg/mL,1 µg/mL,1 µg/mL,1 µg/mL,2 µg/mL,1 µg/mL,1 µg/mL,4 µg/mL,1 µg/mL,1 µg/mL,1 µg/mL,,
NC(=O)OC[C@@H]1[C@H](NC(=O)/C(=N\OCC(=O)O)c2csc(N)n2)C(=O)N1S(=O)(=O)O [CARUMONAM],0.031 µg/mL,0.031 µg/mL,0.25 µg/mL,0.031 µg/mL,0.031 µg/mL,0.031 µg/mL,0.031 µg/mL,0.031 µg/mL,0.031 µg/mL,0.031 µg/mL,0.031 µg/mL,0.063 µg/mL,0.031 µg/mL,0.031 µg/mL,0.13 µg/mL,0.031 µg/mL,0.031 µg/mL,0.031 µg/mL,,
